Source: ChEMBL document CHEMBL1126043, “Novel thiazolidine-2,4-diones as potent euglycemic agents” (1992)

Key:
Mus musculus [1] = test: In vivo euglycemic activity of the compound (administered by oral gavage) in C57/6J-ob/ob mice is measured by normalization of blood glucose levels at a dose of 50(mg/kg); type: functional
Mus musculus [2] = test: In vivo euglycemic activity (administered by oral gavage) in C57/6J-ob/ob mice measured by normalization of blood glucose levels at a dose of 5 mg/kg.; type: functional
Mus musculus [3] = test: In vivo euglycemic activity of the compound (administered by oral gavage) in C57/6J-ob/ob mice is measured by normalization of blood glucose levels at a dose of 0.25(mg/kg); type: functional
Summary of the method: (§1)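 Mice bled from retro-orbital sinus into tubes with 2% sodium heparin for baseline glucose, then dosed by oral gavage once daily for 4 days in 0.25% (w/v) methylcellulose in water, no pH adjustment (0.1 mL per 20 g). Bled 24 h after fourth dose. Samples centrifuged 2 min at 10000g. Plasma glucose measured by hexokinase UV method. Results scaled to vehicle (0%) and ciglitazone 50 mg/kg (100%).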

Mus musculus [4] = test: In vivo euglycemic activity (administered by oral gavage) in C57/6J-ob/ob mice by normalization of blood glucose levels at a dose of 0.5 mg/kg.; type: functional; summary of the method: as §1
Mus musculus [5] = test: In vivo euglycemic activity of the compound (administered by oral gavage) in C57/6J-ob/ob mice is measured by normalization of blood glucose levels at a dose of 2.5(mg/kg); type: functional; summary of the method: as §1
Mus musculus [6] = test: In vivo euglycemic activity (administered by oral gavage) in C57/6J-ob/ob mice by normalization of blood glucose levels at a dose of 10 mg/kg.; type: functional; summary of the method: as §1
Mus musculus [7] = test: In vivo euglycemic activity (administered by oral gavage) in C57/6J-ob/ob mice by normalization of blood glucose levels at a dose of 1 mg/kg.; type: functional; summary of the method: as §1
Mus musculus [8] = test: In vivo euglycemic activity of the compound (administered by oral gavage) in C57/6J-ob/ob mice is measured by normalization of blood glucose levels at a dose of 0.1(mg/kg); type: functional; summary of the method: as §1
Mus musculus [9] = test: In vivo euglycemic activity of the compound (administered by oral gavage) in C57/6J-ob/ob mice is measured by normalization of blood glucose levels at a dose of 0.05(mg/kg); type: functional; summary of the method: as §1
Mus musculus [10] = test: In vivo euglycemic activity of the compound (administered by oral gavage) in C57/6J-ob/ob mice is measured by normalization of blood glucose levels at a dose of 10(mg/kg).; type: functional; summary of the method: as §1
Mus musculus [11] = test: In vivo euglycemic activity of the compound (administered by oral gavage) in C57/6J-ob/ob mice is measured by normalization of blood glucose levels at a dose of 1(mg/kg).; type: functional; summary of the method: as §1
Mus musculus [12] = test: In vivo euglycemic activity of the compound (administered by oral gavage) in C57/6J-ob/ob mice is measured by normalization of blood glucose levels at a dose of 25(mg/kg); type: functional; summary of the method: as §1
Mus musculus [13] = test: In vivo euglycemic activity of the compound (administered by oral gavage) in C57/6J-ob/ob mice is measured by normalization of blood glucose levels at a dose of 5(mg/kg)

Structure (SMILES) | Normalization (Mus musculus [3]) [%] | Normalization (Mus musculus [4]) [%] | Normalization (Mus musculus [7]) [%] | Normalization (Mus musculus [8]) [%] | other results
CC1(COc2ccc(CC3SC(=O)NC3=O)cc2)CCCCC1 (configuration not stated) [CIGLITAZONE] | – | – | – | – | Normalization (Mus musculus [1]): 100%
Cc1oc(-c2ccccc2)nc1CCC(=O)c1ccc(CC2SC(=O)NC2=O)cc1 (configuration not stated) [DARGLITAZONE] | 88 | 97 | 100 | 83 | Normalization (Mus musculus [2]): 100%; Normalization (Mus musculus [5]): 88%; Normalization (Mus musculus [6]): 100%
Cc1oc(-c2ccccc2)nc1C/C=C/c1ccc(CC2SC(=O)NC2=O)cc1 (configuration not stated) | 74 | 84 | – | 29 | –
Cc1oc(-c2ccc(C(F)(F)F)cc2)nc1CCC(=O)c1ccc(CC2SC(=O)NC2=O)cc1 (configuration not stated) | 81 | 69 | 86 | 88 | –
Cc1oc(-c2ccccc2)nc1CCC(O)c1ccc(CC2SC(=O)NC2=O)cc1 (configuration not stated) | 85 | 100 | – | 93 | Normalization (Mus musculus [9]): 72%
Cc1oc(-c2ccccc2)nc1CCC(=O)c1ccc(/C=C2\SC(=O)NC2=O)cc1 | – | 81 | 84 | 43 | –
O=C1NC(=O)C(Cc2ccc(C(=O)COc3ccccc3)cc2)S1 (configuration not stated) | – | – | – | – | Normalization (Mus musculus [10]): 7%
COc1c(C)cc(-c2nc(CCC(=O)c3ccc(CC4SC(=O)NC4=O)cc3)c(C)o2)cc1C (configuration not stated) | – | 100 | 100 | 75 | –
Cc1ccc(-c2nc(CCC(=O)c3ccc(CC4SC(=O)NC4=O)cc3)c(C)o2)cc1 (configuration not stated) | 15 | 47 | – | – | Normalization (Mus musculus [11]): 47%
O=C1NC(=O)C(Cc2ccc(C(=O)CCc3ccccc3)cc2)S1 (configuration not stated) | – | – | – | – | Normalization (Mus musculus [2]): 53%; Normalization (Mus musculus [6]): 81%; Normalization (Mus musculus [12]): 93%
COc1ccccc1/C=C/C(=O)c1ccc(CC2SC(=O)NC2=O)cc1 (configuration not stated) | – | – | – | – | Normalization (Mus musculus [6]): 66%; Normalization (Mus musculus [13]): 50%
Cc1ccc(-c2nc(CCC(=O)c3ccc(CC4SC(=O)NC4=O)cc3)c(C)o2)o1 (configuration not stated) | 87 | 68 | – | 47 | –
